A short description of experiment [1]: Her2 expression decrease, cell viability multiplex – SKBR3 breast tumor cells, AlphaScreen, ATP viability, primary screen (AID 461;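 active = Her2 level under about 52% in both replicate screens, with viability over 70% of control, limit read from the data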;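 for Her2 level: lower value means less Her2 protein in the cells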;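 for viability: percent of carrier control wells set as 100% viability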). Conditions: SKBR3 Her2 protein level, 18-24 h, measured here: SKBR3 viability, ATP luminescence, at 10 µM. Background: Bead proximity is the source of the signal in Alpha formats.
For experiment [2], the target named is Receptor tyrosine-protein kinase erbB-2 (Homo sapiens) (UniProt P04626). The description is as above. Conditions: 18-24 h, at 10 µM, stronger effect = lower value.
Receptor tyrosine-protein kinase erbB-2 (Homo sapiens), sequence (P04626 whole entry, looked up): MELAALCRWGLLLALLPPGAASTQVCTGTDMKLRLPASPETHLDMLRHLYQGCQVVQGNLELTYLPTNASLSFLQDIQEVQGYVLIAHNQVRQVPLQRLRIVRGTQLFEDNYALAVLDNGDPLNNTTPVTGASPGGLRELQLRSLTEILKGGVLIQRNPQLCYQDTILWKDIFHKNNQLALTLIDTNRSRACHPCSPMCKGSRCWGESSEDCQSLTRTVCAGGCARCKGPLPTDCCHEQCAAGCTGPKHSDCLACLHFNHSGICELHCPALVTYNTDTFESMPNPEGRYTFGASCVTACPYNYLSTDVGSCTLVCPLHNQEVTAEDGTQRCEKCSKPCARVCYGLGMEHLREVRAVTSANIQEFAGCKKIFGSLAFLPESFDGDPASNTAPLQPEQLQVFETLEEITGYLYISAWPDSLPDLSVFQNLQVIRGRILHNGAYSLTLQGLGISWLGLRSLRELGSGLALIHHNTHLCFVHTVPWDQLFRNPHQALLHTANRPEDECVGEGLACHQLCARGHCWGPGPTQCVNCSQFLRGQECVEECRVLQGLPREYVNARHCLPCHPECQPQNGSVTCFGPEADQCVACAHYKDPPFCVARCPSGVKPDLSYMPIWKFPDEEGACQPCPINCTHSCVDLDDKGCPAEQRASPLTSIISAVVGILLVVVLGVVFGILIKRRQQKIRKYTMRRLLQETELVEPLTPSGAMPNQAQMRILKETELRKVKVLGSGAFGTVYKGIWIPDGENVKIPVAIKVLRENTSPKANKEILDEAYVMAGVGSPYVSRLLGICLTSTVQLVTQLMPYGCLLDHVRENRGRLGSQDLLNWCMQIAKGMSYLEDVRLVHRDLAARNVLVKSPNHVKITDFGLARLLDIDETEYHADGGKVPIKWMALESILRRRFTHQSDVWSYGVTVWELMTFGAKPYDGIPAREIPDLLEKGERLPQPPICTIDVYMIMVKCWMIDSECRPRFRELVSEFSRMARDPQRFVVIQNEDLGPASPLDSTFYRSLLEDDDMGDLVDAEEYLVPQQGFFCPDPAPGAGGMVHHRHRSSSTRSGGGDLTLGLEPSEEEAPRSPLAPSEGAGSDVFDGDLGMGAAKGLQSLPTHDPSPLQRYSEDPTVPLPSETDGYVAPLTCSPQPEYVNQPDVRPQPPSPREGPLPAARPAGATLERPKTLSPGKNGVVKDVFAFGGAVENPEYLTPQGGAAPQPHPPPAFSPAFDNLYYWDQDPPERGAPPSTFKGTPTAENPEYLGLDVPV
Experiment [3] is described as follows: reduced viability of SK-BR-3 breast cancer cells – cell-based, 24 h, human, pilot screen (AID 572;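 active = viability at or below 10% of carrier control in both of two separate runs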;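 note: compound exposure lasted between 18 and 24 h rather than exactly 24 h; 100% = carrier-treated control wells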). As to conditions: SK-BR-3 viability, CellTiter-Glo luminescence, at 10 µM, stronger effect = lower value.
A short description of experiment [4]: HUVEC growth inhibition – cell-based, human, primary screen (AID 575;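 active = viability at or below 30% in both replicate assays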;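 note: 100% = median of untreated cell wells with 0.1% DMSO on each plate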). As to conditions: HUVEC proliferation, CellTiter-Glo luminescence, 72 h; at 10 µM; stronger effect = lower value. The method in brief: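 Test system: HUVEC primary cells. Quantity: 1250 endothelial cells in each well. Dosing: single-point 10 µM, DMSO 0.1% final. Incubation: 72 h treatment at 37 °C. Measured by: CTG luminescence. Control set: DMSO cell controls and MePR drug controls. Plate: collagen-coated 384-well format.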
(In ATP-based viability assays light output follows the ATP content of the culture.)

A short description of experiment [5]: H69AR cell proliferation blockers – human, duplicate replicates, primary screen (AID 580;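 active = viability at or under a set limit in both replicates, limit being median viability minus 3 SD, cut at about 48% in these data, passing the limit was not always enough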;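 note: 100% = mean luminescence of untreated wells and 0% = no signal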). Conditions: H69AR lung tumor cells viability, ATP luminescence, 72 h; at 10 µM; stronger effect = lower value.
Experiment [6] can be described thus: MRP1 drug-resistance reversers in H69AR cells – cell-based, doxorubicin co-treatment, pilot screen (AID 601;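 active = viability loss from added drug above about 55%, and viability with drug at most 40%, in both replicates, limit read from the data, passing the limit was not always enough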). As to conditions: CellTiter-Glo, 72 h, at 10 µM; for differential viability (reversal): stronger effect = higher value.
A short description of experiment [7]: yeast transport mutant growth inhibition pilot in 384-well plates, post-Golgi transport modulator project (AID 636; in the data active = inhibition above about 31%). As to conditions: absorbance 615 nm, about 18 h, stronger effect = higher value.
Experiment [8] is described as follows: growth suppression of yeast trafficking mutant, preliminary HTS, modulators of trafficking downstream of Golgi apparatus project, 1536-format plate, OD 615 nm (AID 637). As to conditions: yeast transport mutant growth, absorbance 615 nm, 18 h; stronger effect = higher value.
Setting [9] is: H69AR cells + 2 uM doxorubicin, measured here: viability with 2 uM doxorubicin, stronger effect = lower value.
Setting [10] is: H69AR cells, compound alone cytotoxicity.

SMILES strings stand for the structures. The source made the active and inactive calls. Cut-off read from the data, not from the text of the source, unless noted: active = inhibition above about 30%; inactive = the rest.

Take `[O-][n+]1c2ccc3nonc3c2nn1-c1ccccc1Cl`: the viability (commonly a read-out of living cells in per cent, often relative to untreated cells) is 136% in experiment [1]; 136% (inactive) in experiment [3]; 89.3% (inactive) in experiment [4]; 95.1% (inactive) in experiment [5]; 79% in experiment [6] (setting [9]); 95.1% in experiment [6] (setting [10]). Further, the Her2 level in experiment [2] is 124% (inactive). In experiment [6] (H69AR cells + 2 uM doxorubicin), the differential viability (reversal) was 16.1% (inactive). For the same compound, the inhibition (commonly the change of the read-out against control, counted positive when it falls) in experiment [7] was -0.4% (inactive); in experiment [8], -6.45% (inactive).
As to `CCN(CC)c1ccc(/C=N/n2nnnc2N)c(O)c1`, the viability in experiment [1] was 119%; in experiment [3] it was 119% (inactive); in experiment [4], 57.6% (inactive); in experiment [5], 14.4% (active); in experiment [6] (setting [9]), 57.2%; in experiment [6] (setting [10]), 14.4%. Besides, the Her2 level in experiment [2] is 80% (inactive). In experiment [6] (H69AR cells + 2 uM doxorubicin), the differential viability (reversal) was -42.7% (inactive). In addition, the figures for the inhibition in experiment [7] and in experiment [8] were 0.52% (inactive) and -1.15% (inactive), respectively.
Consider `Cc1ccc(S(=O)(=O)NCC(=O)N(CC(=O)NCc2ccccc2)CC2CCCO2)cc1` (stereo not given), for which the viability was 110% in experiment [1]; 110% (inactive) in experiment [3]; 108% (inactive) in experiment [4]; 104% (inactive) in experiment [5]; 86.2% in experiment [6] (setting [9]); 104% in experiment [6] (setting [10]). Further, in experiment [2], the Her2 level is 91.5% (inactive). Moreover, the differential viability (reversal) in experiment [6] (H69AR cells + 2 uM doxorubicin) was 17.9% (inactive). The inhibition was -3.65% (inactive) in experiment [7] and 3.49% (inactive) in experiment [8].
As to `COc1cccc(-n2ccnc2SCC(=O)N2CCc3ccccc32)c1`, the viability is 94.5% in experiment [1]; 94.5% (inactive) in experiment [3]; 109% (inactive) in experiment [4]; 102% (inactive) in experiment [5]; 107% in experiment [6] (setting [9]); 102% in experiment [6] (setting [10]). In addition, the Her2 level in experiment [2] is 102% (inactive). Besides, the differential viability (reversal) in experiment [6] (H69AR cells + 2 uM doxorubicin) was -5.1% (inactive). The inhibition was 0.93% (inactive) in experiment [7] and -3.06% (inactive) in experiment [8].
On to `CCN(CCCNC(=O)CC1Oc2ccc(C)cc2NC1=O)Cc1ccccc1` (stereo not given), for which the viability was 116% in experiment [1]; 116% (inactive) in experiment [3]; 97.8% (inactive) in experiment [4]; 85% (inactive) in experiment [5]; 80.8% in experiment [6] (setting [9]); 85% in experiment [6] (setting [10]). Further, the Her2 level in experiment [2] is 94.5% (inactive). In addition, the differential viability (reversal) in experiment [6] (H69AR cells + 2 uM doxorubicin) was 4.2% (inactive). For the same compound, the inhibition in experiment [7] was -2.27% (inactive); in experiment [8] it was -2.13% (inactive).
Take `CCn1nccc1C(=O)Nc1cc(Cl)ccc1Cl`: the viability in experiment [1] is 102%; in experiment [3], 102% (inactive); in experiment [4] it was 89.3% (inactive); in experiment [5], 112% (inactive); in experiment [6] (setting [9]) it was 86.7%; in experiment [6] (setting [10]) it was 112%. Also, the Her2 level in experiment [2] is 97.5% (inactive). For the same compound, the differential viability (reversal) in experiment [6] (H69AR cells + 2 uM doxorubicin) is 24.9% (inactive). Further, the inhibition in experiment [7] was -5.66% (inactive); in experiment [8], -2% (inactive).
`CCCOc1ccc(C2c3c(oc4ccccc4c3=O)C(=O)N2CCCN2CCOCC2)cc1` (stereo not given): the viability in experiment [1] was 84.5%; in experiment [3], 84.5% (inactive); in experiment [4], 90.3% (inactive); in experiment [5], 71.6% (inactive); in experiment [6] (setting [9]), 71%; in experiment [6] (setting [10]), 71.6%. Also, in experiment [2], the Her2 level was 77.5% (inactive). Further, the differential viability (reversal) in experiment [6] (H69AR cells + 2 uM doxorubicin) was 0.68% (inactive). Further, the figures for the inhibition in experiment [7] and in experiment [8] were -3.73% (inactive) and -4.26% (inactive), respectively.
For `Cc1cc(C(=O)NCCCN2CCN(C3CCCCC3)CC2)n(-c2ccccc2)n1`, the viability in experiment [1] was 94%; in experiment [3], 94% (inactive); in experiment [4], 111% (inactive); in experiment [5], 103% (inactive); in experiment [6] (setting [9]), 90.8%; in experiment [6] (setting [10]), 103%. Besides, the Her2 level in experiment [2] is 111% (inactive). Also, in experiment [6] (H69AR cells + 2 uM doxorubicin), the differential viability (reversal) was 11.8% (inactive). The results for the inhibition in experiment [7] and in experiment [8] were 1.73% (inactive) and -8.33% (inactive), respectively.
As to `COc1cccc2cc(C(=O)N3CCN(C45CC6CC(CC(C6)C4)C5)CC3)c(=O)oc12`, the viability was 93.5% in experiment [1]; 93.5% (inactive) in experiment [3]; 81.8% (inactive) in experiment [4]; 107% (inactive) in experiment [5]; 94.7% in experiment [6] (setting [9]); 107% in experiment [6] (setting [10]). For the same compound, the Her2 level in experiment [2] was 92% (inactive). Also, in experiment [6] (H69AR cells + 2 uM doxorubicin), the differential viability (reversal) was 12.5% (inactive). In addition, the inhibition in experiment [7] is -3.16% (inactive); in experiment [8] it was -9.52% (inactive).
Regarding `CN1CCCC(OC(=O)COc2ccc(Br)cc2)C1` (stereo not given), the viability in experiment [1] was 93.5%; in experiment [3], 93.5% (inactive); in experiment [4], 91.4% (inactive); in experiment [5], 89.7% (inactive); in experiment [6] (setting [9]), 92.5%; in experiment [6] (setting [10]), 89.7%. The Her2 level in experiment [2] is 108% (inactive). For the same compound, the differential viability (reversal) in experiment [6] (H69AR cells + 2 uM doxorubicin) is -2.85% (inactive). Moreover, the inhibition was -0.8% (inactive) in experiment [7] and -1.48% (inactive) in experiment [8].
Turning to `CCOc1ccccc1NC(=O)CSc1c(C)n[nH]c1C`, the viability in experiment [1] was 90%; in experiment [3] it was 90% (inactive); in experiment [4] it was 109% (inactive); in experiment [5], 113% (inactive); in experiment [6] (setting [9]), 92.7%; in experiment [6] (setting [10]), 113%. Moreover, the Her2 level in experiment [2] was 88% (inactive). Further, in experiment [6] (H69AR cells + 2 uM doxorubicin), the differential viability (reversal) is 19.8% (inactive). In addition, the values for the inhibition in experiment [7] and in experiment [8] were -3.07% (inactive) and -3.71% (inactive), respectively.
As to `CCOC(=O)N1CCN(c2cc(=O)n(-c3ccc(OCC)cc3)c(=O)[nH]2)CC1`, the viability was 106% in experiment [1]; 106% (inactive) in experiment [3]; 104% (inactive) in experiment [4]; 97.5% (inactive) in experiment [5]; 90.7% in experiment [6] (setting [9]); 97.5% in experiment [6] (setting [10]). Moreover, the Her2 level in experiment [2] is 100% (inactive). Further, the differential viability (reversal) in experiment [6] (H69AR cells + 2 uM doxorubicin) is 6.84% (inactive). The figures for the inhibition in experiment [7] and in experiment [8] were -4.93% (inactive) and -1.97% (inactive), respectively.
For `CCOC(=O)COc1ccc(C2NC(C(=O)O)CS2)cc1` (stereo not given), the viability in experiment [1] was 94.5%; in experiment [3], 94.5% (inactive); in experiment [4] it was 83.4% (inactive); in experiment [5], 102% (inactive); in experiment [6] (setting [9]), 96.3%; in experiment [6] (setting [10]), 102%. In addition, the Her2 level in experiment [2] is 102% (inactive). The differential viability (reversal) in experiment [6] (H69AR cells + 2 uM doxorubicin) is 5.91% (inactive). Also, the results for the inhibition in experiment [7] and in experiment [8] were -3.03% (inactive) and -7.5% (inactive), respectively.
Consider `COC(=O)c1sc(NC(=O)c2ccoc2C)nc1C`, for which the viability in experiment [1] was 110%; in experiment [3] it was 110% (inactive); in experiment [4] it was 61.8% (inactive); in experiment [5] it was 75.3% (inactive); in experiment [6] (setting [9]) it was 72.9%; in experiment [6] (setting [10]) it was 75.3%. For the same compound, the Her2 level in experiment [2] was 118% (inactive). Moreover, the differential viability (reversal) in experiment [6] (H69AR cells + 2 uM doxorubicin) was 2.44% (inactive). For the same compound, the inhibition in experiment [7] is -3.07% (inactive); in experiment [8], 8.06% (inactive).
As for `COc1cc(C(=O)Nc2cc(Cl)ccc2C)c(-n2cnnn2)cc1OC`, the viability in experiment [1] was 102%; in experiment [3], 102% (inactive); in experiment [4], 92.6% (inactive); in experiment [5] it was 94.9% (inactive); in experiment [6] (setting [9]), 90.8%; in experiment [6] (setting [10]), 94.9%. Further, the Her2 level in experiment [2] was 98% (inactive). The differential viability (reversal) in experiment [6] (H69AR cells + 2 uM doxorubicin) is 4.13% (inactive). For the same compound, the inhibition in experiment [7] was -8% (inactive); in experiment [8] it was 2.95% (inactive).
On to `COCCn1c(SCC(=O)Nc2cccc(OC)c2)nnc1-c1ccc(Cl)cc1`, for which the viability is 98.5% in experiment [1]; 98.5% (inactive) in experiment [3]; 97% (inactive) in experiment [4]; 84.1% (inactive) in experiment [5]; 89.3% in experiment [6] (setting [9]); 84.1% in experiment [6] (setting [10]). For the same compound, the Her2 level in experiment [2] is 71.5% (inactive). For the same compound, the differential viability (reversal) in experiment [6] (H69AR cells + 2 uM doxorubicin) was -5.18% (inactive). For the same compound, the figures for the inhibition in experiment [7] and in experiment [8] were -6.4% (inactive) and 0.98% (inactive), respectively.
